Experimental data pooled from the literature.
Compare with care: the assays were run in different laboratories.
Target: Ephrin type-A receptor 8 (EPHA8, Homo sapiens, UniProt P29322)
One construct used (P29322 28-1005): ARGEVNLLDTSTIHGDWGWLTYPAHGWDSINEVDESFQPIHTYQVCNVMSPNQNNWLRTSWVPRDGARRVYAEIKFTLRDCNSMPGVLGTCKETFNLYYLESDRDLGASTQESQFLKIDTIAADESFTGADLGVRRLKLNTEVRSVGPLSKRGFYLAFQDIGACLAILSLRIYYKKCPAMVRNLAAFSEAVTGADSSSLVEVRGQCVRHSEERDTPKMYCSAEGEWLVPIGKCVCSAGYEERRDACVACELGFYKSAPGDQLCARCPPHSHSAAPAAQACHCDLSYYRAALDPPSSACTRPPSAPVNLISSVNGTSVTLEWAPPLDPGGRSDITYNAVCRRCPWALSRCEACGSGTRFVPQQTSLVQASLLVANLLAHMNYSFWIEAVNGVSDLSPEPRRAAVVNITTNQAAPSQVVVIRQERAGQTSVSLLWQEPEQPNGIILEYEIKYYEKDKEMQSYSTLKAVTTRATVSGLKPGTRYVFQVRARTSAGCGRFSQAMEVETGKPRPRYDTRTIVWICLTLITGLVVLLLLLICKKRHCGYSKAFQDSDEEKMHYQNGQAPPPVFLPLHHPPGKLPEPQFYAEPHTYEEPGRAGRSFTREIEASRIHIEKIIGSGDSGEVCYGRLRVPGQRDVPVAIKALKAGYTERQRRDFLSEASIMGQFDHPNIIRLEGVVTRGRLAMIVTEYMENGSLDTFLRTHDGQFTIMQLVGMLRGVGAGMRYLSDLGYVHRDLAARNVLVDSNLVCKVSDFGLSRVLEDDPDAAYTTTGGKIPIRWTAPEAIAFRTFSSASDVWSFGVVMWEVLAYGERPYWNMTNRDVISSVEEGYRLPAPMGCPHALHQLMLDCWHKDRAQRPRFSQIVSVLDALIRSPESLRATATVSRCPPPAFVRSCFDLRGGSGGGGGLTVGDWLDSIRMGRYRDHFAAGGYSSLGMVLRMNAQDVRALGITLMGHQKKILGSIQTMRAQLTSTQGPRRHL

SMILES | read-out | technique | concentration | remaining binding [%]
CCN1CCN(Cc2ccc(C(=O)Nc3ccc(C)c(Oc4ccc5c(c4)CC(=O)N5)c3)cc2C(F)(F)F)CC1 | binding | competition with immobilised ligand | 1 µM | 82
Cc1cnn2ncc(-c3ccnc(N(C)C)n3)c2c1 | binding |  | 1 µM | 99
O=C(NCC1CCOCC1)c1n[nH]cc1NC(=O)c1c(F)cccc1F | binding | competition with immobilised ligand | 1 µM | 100
C[C@@H](c1ccc(-n2cnc3c(N)ncnc32)cc1)N1CCc2nn(C)c(Cc3ccccc3)c2C1=O | binding | competition with immobilised ligand | 0.1 µM | 63
CC1=C(C#N)C(c2ccc3c(c2)c(NC(=O)c2ccccc2C)nn3C)C(C#N)=C(C)N1 | cell-free assay | competition with immobilised ligand | 1 µM | 100
O=C(c1ccc(Nc2ncc(Cl)c(-c3cc4ccccc4s3)n2)cc1)N1CCC(N2CCCC2)CC1 | binding | competition with immobilised ligand | 1 µM | 83
CN(C)c1nccc(-c2cnn3ncccc23)n1 | binding |  | 1 µM | 100
COc1ncc2cc3ccccc3nc2c1C#N | cell-free assay | competition with immobilised ligand | 5 µM | 94
O=C(c1ccc(Nc2ncc(Cl)c(-c3ccc(Cl)s3)n2)cc1)N1CCC(N2CCCC2)CC1 | binding | competition with immobilised ligand | 1 µM | 91
COc1cnc(Nc2cccc(S(N)(=O)=O)c2)nc1N1CCN(c2ccccc2)CC1 | binding | competition with immobilised ligand | 1 µM | 96
Cc1noc([C@H]2C[C@@H](c3ccc(C(F)(F)F)cc3)CN(C(=O)N3CCS(=O)(=O)C3)C2)n1 | cell-free assay | competition with immobilised ligand | 1 µM | 100
O=C(NCCCN1CCOCC1)c1ccc(Nc2nccc(-c3cc4ccccc4s3)n2)cc1 | binding | competition with immobilised ligand | 1 µM | 96
Nc1c(C(=O)NCc2ccc(C(=O)NCCCC3CCCCC3)cc2)cnn1-c1ccccc1 | cell-free assay | competition with immobilised ligand | 0.1 µM | 100
F[C@@H]1CCN(c2nccc(-c3cnn4ncccc34)n2)C1 | binding |  | 1 µM | 92
C[C@@H]1CN(c2cc(-c3n[nH]c4ccc(OC5(C)CC5)cc34)ncn2)C[C@H](C)O1 | cell-free assay | competition with immobilised ligand | 0.1 µM | 82
CC1CCCN1c1nccc(-c2cnn3ncccc23)n1 (centres unmarked) | binding |  | 1 µM | 100
CCOCCn1cc(C(=O)Nc2ccc(-n3nc(-c4cccnc4)cc3C(F)(F)F)cn2)ccc1=O | cell-free assay | competition with immobilised ligand | 1 µM | 84
COc1cnc(Nc2cccc(S(N)(=O)=O)c2)nc1N1CCN(c2ccccc2)C(=O)C1 | binding | competition with immobilised ligand | 1 µM | 100
CC(=O)C1=C(C)N(c2cccc(C(F)(F)F)c2)C(=O)N[C@@H]1c1ccc(C#N)nc1 | cell-free assay | competition with immobilised ligand | 1 µM | 100
c1cnn2ncc(-c3ccnc(N4CCC45COC5)n3)c2c1 | binding |  | 1 µM | 89
